Assay results: ChEMBL document CHEMBL1122773 (1984)
Converted amounts (≈) assume the structure as drawn.

Tests used:
Mus musculus [1] = assay: Bioactivity in blood, in Bacteroides fragilis infected mice following subcutaneous dose of 200 mg/kg after 150 mins of bleeding; type: functional
Summary of the method: (§1)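 On day 7 post-infection, groups of five mice were given a single 200 mg/kg subcutaneous dose and killed at set times. Blood was taken by cardiac puncture and abscesses were excised. Activity was measured by standard microbiological assay.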

Staphylococcus aureus [2] = assay: In vitro antibacterial activity against the aerobic Staphylococcus aureus (Strain UC no.76); type: functional
Summary of the method: (§2)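 Broth microdilution in brain/heart infusion broth with twofold drug dilutions. Inoculum was a standardized suspension giving 10⁵ viable cells/mL final. Plates were incubated 20 h at 37 °C. MIC (mcg/mL) = lowest concentration with no visible growth.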

Escherichia coli = assay: In vitro antibacterial activity against the aerobic Escherichia coli (Strain UC no.45); type: functional; summary of the method: as §2
[3] = In vitro antibacterial activity against the aerobic […] III(Strain UC no.3213); type: functional; summary of the method: as §2
Clostridium tetani = assay: In vitro antibacterial activity against the anaerobic Clostridium tetani(Strain UC no.6521); type: functional
Summary of the method: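 Agar dilution under anaerobic conditions. Serial twofold drug dilutions in Schaedler broth were mixed with molten Wilkins-Chalgren agar. Plates were prereduced 3 h (85% N2, 10% H2, 5% CO2). Strains were grown 48 h on Schaedler agar, suspended to 0.5 McFarland, and 0.001 mL spotted by replicator. Incubation was anaerobic, 37 °C, 48 h.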

[4] = In vitro antibacterial activity against the aerobic […] (Strain UC no.153); type: functional; summary of the method: as §2
Staphylococcus aureus [5] = assay: In vitro antibacterial activity against the aerobic Staphylococcus aureus (Strain UC no.6693); type: functional; summary of the method: as §2
Staphylococcus aureus [6] = assay: In vitro antibacterial activity against the aerobic Staphylococcus aureus (Strain UC no.6694); type: functional; summary of the method: as §2
Mus musculus [7] = assay: Bioactivity in abscess, in Bacteroides fragilis infected mice following subcutaneous dose of 200 mg/kg after 45 mins of bleeding; type: functional; summary of the method: as §1
Staphylococcus aureus [8] = assay: In vitro antibacterial activity against the aerobic Staphylococcus aureus (Strain UC no.6696); type: functional; summary of the method: as §2
Staphylococcus aureus [9] = assay: In vitro antibacterial activity against the aerobic Staphylococcus aureus (Strain UC no.6695); type: functional; summary of the method: as §2
Clostridium cadaveris = assay: In vitro antibacterial activity against the anaerobic Clostridium cadaveris (Strain UC no.6510); type: functional
Summary of the method: (§3)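 Agar dilution with serial twofold drug dilutions in Schaedler broth mixed into molten Wilkens-Chalgren agar. Plates prereduced 3 h under 85% N2/10% H2/5% CO2. Strains grown 48 h on Schaedler agar, suspended to 0.5 McFarland, and 0.001 mL spotted by replicator. All steps done anaerobically. Incubation 48 h at 37 °C. MIC is the least drug inhibiting growth; a faint film or fewer than three colonies scored negative.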

Mus musculus [10] = assay: Bioactivity in abscess, in Bacteroides fragilis infected mice following subcutaneous dose of 200 mg/kg after 90 mins of bleeding; type: functional; summary of the method: as §1
Mus musculus [11] = assay: Bioactivity in blood, in Bacteroides fragilis infected mice following subcutaneous dose of 200 mg/kg after 90 mins of bleeding; type: functional; summary of the method: as §1
Mus musculus [12] = assay: Bioactivity in blood, in Bacteroides fragilis infected mice following subcutaneous dose of 200 mg/kg after 30 mins of bleeding; type: functional; summary of the method: as §1
Staphylococcus aureus [13] = assay: In vitro antibacterial activity against the aerobic Staphylococcus aureus (Strain UC no.571); type: functional; summary of the method: as §2
[14] = test system: Peptoniphilus asaccharolyticus; assay: In vitro antibacterial activity against the anaerobic Peptoccus aerogenes (Strain UC no.6319); type: functional; summary of the method: as §3
Mus musculus [15] = assay: Bioactivity in blood, in Bacteroides fragilis infected mice following subcutaneous dose of 200 mg/kg after 120 mins of bleeding; type: functional; summary of the method: as §1
Mus musculus [16] = assay: Bioactivity in blood, in Bacteroides fragilis infected mice following subcutaneous dose of 200 mg/kg after 15 mins of bleeding; type: functional; summary of the method: as §1
Staphylococcus aureus [17] = assay: In vitro antibacterial activity against the aerobic Staphylococcus aureus (Strain UC no.6688); type: functional; summary of the method: as §2
Pseudomonas aeruginosa = assay: In vitro antibacterial activity against the aerobic Pseudomonas aeruginosa (Strain UC no.95); type: functional; summary of the method: as §2
Staphylococcus aureus [18] = assay: In vitro antibacterial activity against the aerobic Staphylococcus aureus (Strain UC no.570); type: functional; summary of the method: as §2
[19] = In vitro antibacterial activity against the aerobic […] I(Strain UC no.41); type: functional; summary of the method: as §2
Mus musculus [20] = assay: Bioactivity in abscess, in Bacteroides fragilis infected mice following subcutaneous dose of 200 mg/kg after 360 mins of bleeding; type: functional; summary of the method: as §1
Mus musculus [21] = assay: Bioactivity in abscess, in Bacteroides fragilis infected mice following subcutaneous dose of 200 mg/kg after 15 mins of bleeding; type: functional; summary of the method: as §1
Klebsiella pneumoniae = assay: In vitro antibacterial activity against the aerobic Klebsiella pneumoniae (Strain UC no.58); type: functional; summary of the method: as §2
Staphylococcus aureus [22] = assay: In vitro antibacterial activity against the aerobic Staphylococcus aureus (Strain UC no.746); type: functional; summary of the method: as §2
Streptococcus pyogenes = assay: In vitro antibacterial activity against the aerobic Streptococcus pyogenes (Strain UC no.152)
Cutibacterium acnes = assay: In vitro antibacterial activity against the anaerobic Propionibacterium acnes(Strain UC no.6575); type: functional; summary of the method: as §3
Mus musculus [23] = assay: Bioactivity in abscess, in Bacteroides fragilis infected mice following subcutaneous dose of 200 mg/kg after 150 mins of bleeding; type: functional; summary of the method: as §1
Staphylococcus aureus [24] = assay: In vitro antibacterial activity against the aerobic Staphylococcus aureus (Strain UC no.6691); type: functional; summary of the method: as §2
Mus musculus [25] = assay: Bioactivity in abscess, in Bacteroides fragilis infected mice following subcutaneous dose of 200 mg/kg after 120 mins of bleeding; type: functional; summary of the method: as §1
Staphylococcus aureus [26] = assay: In vitro antibacterial activity for minimum inhibition concentration (MIC) required to inhibit growth of Staphylococcus aureus; type: functional
Summary of the method: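 Broth microdilution in brain/heart infusion broth, inoculated with a standardized suspension to a final 10^5 viable cells/mL. Incubation 20 h at 37 °C. MIC read as the lowest concentration preventing visible growth.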

Staphylococcus aureus [27] = assay: In vitro antibacterial activity against the aerobic Staphylococcus aureus (Strain UC no.6692); type: functional; summary of the method: as §2
Staphylococcus aureus [28] = assay: In vitro antibacterial activity against the aerobic Staphylococcus aureus (Strain UC no.6675); type: functional; summary of the method: as §2
Mus musculus [29] = assay: Bioactivity in abscess, in Bacteroides fragilis infected mice following subcutaneous dose of 200 mg/kg after 30 mins of bleeding; type: functional; summary of the method: as §1
Mus musculus [30] = assay: Bioactivity in abscess, in Bacteroides fragilis infected mice following subcutaneous dose of 200 mg/kg after 60 mins of bleeding; type: functional; summary of the method: as §1
Proteus vulgaris = assay: In vitro antibacterial activity against the aerobic Proteus vulgaris (Strain UC no.93); type: functional; summary of the method: as §2
[31] = In vitro antibacterial activity against the aerobic […] (Strain UC no.871); type: functional; summary of the method: as §2
Mus musculus [32] = assay: Bioactivity in blood, in Bacteroides fragilis infected mice following subcutaneous dose of 200 mg/kg after 45 mins of bleeding; type: functional; summary of the method: as §1
Staphylococcus aureus [33] = assay: In vitro antibacterial activity against the aerobic Staphylococcus aureus (Strain UC no.6689); type: functional; summary of the method: as §2
Mus musculus [34] = assay: Bioactivity in blood, in Bacteroides fragilis infected mice following subcutaneous dose of 200 mg/kg after 60 mins of bleeding; type: functional; summary of the method: as §1
[35] = In vitro antibacterial activity against the aerobic Salmonella schottmuelleri (Strain UC no.126); type: functional; summary of the method: as §2
Mus musculus [36] = assay: Bioactivity in blood, in Bacteroides fragilis infected mice following subcutaneous dose of 200 mg/kg after 360 mins of bleeding; type: functional; summary of the method: as §1
Staphylococcus aureus [37] = assay: In vitro antibacterial activity against the aerobic Staphylococcus aureus (Strain UC no.6686); type: functional; summary of the method: as §2

CCC[C@@H]1C[C@@H](C(=O)N[C@@H]([C@H]2O[C@H](SC)[C@H](O)[C@@H](O)[C@H]2O)[C@H](C)Cl)N(C)C1 [CLINDAMYCIN]
B (Mus musculus [1]): 1.4 ug (g of abscess)-1
MIC (Staphylococcus aureus [2]): 0.05 µg/mL (≈ 0.118 µM)
MIC (Escherichia coli): > 25 µg/mL
MIC [3]: < 0.012 µg/mL
MIC (Clostridium tetani): < 0.03 µg/mL
MIC [4]: < 0.012 µg/mL
MIC (Staphylococcus aureus [5]): 0.05 µg/mL (≈ 0.118 µM)
MIC (Staphylococcus aureus [6]): > 25 µg/mL
A (Mus musculus [7]): 26 ug (g of abscess)-1
MIC (Staphylococcus aureus [8]): 0.1 µg/mL (≈ 0.235 µM)
MIC (Staphylococcus aureus [9]): 0.1 µg/mL (≈ 0.235 µM)
MIC (Clostridium cadaveris): < 0.03 µg/mL
A (Mus musculus [10]): 13 ug (g of abscess)-1
B (Mus musculus [11]): 4 ug (g of abscess)-1
B (Mus musculus [12]): 23 ug (g of abscess)-1
MIC (Staphylococcus aureus [13]): 0.2 µg/mL (≈ 0.471 µM)
MIC [14]: < 0.03 µg/mL
B (Mus musculus [15]): 3 ug (g of abscess)-1
B (Mus musculus [16]): 17 ug (g of abscess)-1
MIC (Staphylococcus aureus [17]): > 25 µg/mL
MIC (Pseudomonas aeruginosa): > 25 µg/mL
MIC (Staphylococcus aureus [18]): 0.2 µg/mL (≈ 0.471 µM)
MIC [19]: < 0.012 µg/mL
A (Mus musculus [20]): 3 ug (g of abscess)-1
A (Mus musculus [21]): 16 ug (g of abscess)-1
MIC (Klebsiella pneumoniae): 12.5 µg/mL (≈ 29.4 µM)
MIC (Staphylococcus aureus [22]): 0.05 µg/mL (≈ 0.118 µM)
MIC (Streptococcus pyogenes): < 0.012 µg/mL
MIC (Cutibacterium acnes): < 0.03 µg/mL
A (Mus musculus [23]): 8 ug (g of abscess)-1
MIC (Staphylococcus aureus [24]): 0.1 µg/mL (≈ 0.235 µM)
A (Mus musculus [25]): 9 ug (g of abscess)-1
MIC (Staphylococcus aureus [26]): > 25 µg/mL
MIC (Staphylococcus aureus [27]): > 25 µg/mL
MIC (Staphylococcus aureus [28]): 0.05 µg/mL (≈ 0.118 µM)
A (Mus musculus [29]): 22 ug (g of abscess)-1
A (Mus musculus [30]): 21 ug (g of abscess)-1
MIC (Proteus vulgaris): > 25 µg/mL
MIC [31]: < 0.012 µg/mL
B (Mus musculus [32]): 17 ug (g of abscess)-1
MIC (Staphylococcus aureus [33]): 0.05 µg/mL (≈ 0.118 µM)
B (Mus musculus [34]): 12 ug (g of abscess)-1
MIC [35]: > 25 µg/mL
B (Mus musculus [36]): 0.2 ug (g of abscess)-1
MIC (Staphylococcus aureus [37]): 0.05 µg/mL (≈ 0.118 µM)
